# The list is not random: actives were taken first. Their share in the collection is about 1.5%.
# EP2 mod – EP2 receptor modulators, cAMP readout, primary screen, cell-based, HTRF cAMP, PGE2 stimulation; Prostaglandin E2 receptor EP2 subtype (Homo sapiens), P43116; EP2-expressing cells, cAMP HTRF FRET, PGE2 co-stimulation; induction, % at 25 µM; 260,000 tested, 0.83% active; AID 940, 2007;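 active means compounds whose cAMP rise, as percent of the full-agonist control response, exceeds 60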;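 further: rat C6 glioma line stably carrying human EP2 under a CMV promoter; the protocol text gives 20 µM as final concentration; 100% = response of wells given 1 µM PGE2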
# ABCB1 block – ABCB1 efflux pump inhibitors, primary screen, cell-based, multiplex, flow cytometry, ABCG2 counter-screen; 190,000 tested, 0.067% active; CCRF-Adr cells, JC-1 efflux; AID 1326, 2008; inhibition, % at 6.6 µM; in the data active means inhibition above about 40%;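 further: 0% = vehicle and 100% = reference inhibitor; higher value means more JC-1 retained so stronger ABCB1 efflux block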
# EP2 antag – human EP2 receptor antagonists, primary screen, TR-FRET cAMP, C6 glioma cells; Prostaglandin E2 receptor EP2 subtype (Homo sapiens), P43116; C6 glioma cells expressing human EP2; cells stimulated with saturating PGE2; inhibition, % at 25 µM; 260,000 tested, 0.52% active;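 active means percent inhibition above 40 after rounding to a whole number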;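 further: rat C6 glioma host cells with rolipram phosphodiesterase inhibitor present; the protocol text gives 20 µM as final concentration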
# ABCG2 block – ABCG2 efflux pump inhibitors, primary screen, multiplex with ABCB1, IgMXP3 cells, flow cytometry | Broad substrate specificity ATP-binding cassette transporter ABCG2 (Homo sapiens), Q9UNQ0 | JC-1 efflux | inhibition, % at 6.6 µM | 190,000 tested, 0.1% active | AID 1325, 2008;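 active means inhibition above 80%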;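 further: 0% = DMSO and 100% = nicardipine control wells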
# Target sequence (Q9UNQ0 whole entry, looked up): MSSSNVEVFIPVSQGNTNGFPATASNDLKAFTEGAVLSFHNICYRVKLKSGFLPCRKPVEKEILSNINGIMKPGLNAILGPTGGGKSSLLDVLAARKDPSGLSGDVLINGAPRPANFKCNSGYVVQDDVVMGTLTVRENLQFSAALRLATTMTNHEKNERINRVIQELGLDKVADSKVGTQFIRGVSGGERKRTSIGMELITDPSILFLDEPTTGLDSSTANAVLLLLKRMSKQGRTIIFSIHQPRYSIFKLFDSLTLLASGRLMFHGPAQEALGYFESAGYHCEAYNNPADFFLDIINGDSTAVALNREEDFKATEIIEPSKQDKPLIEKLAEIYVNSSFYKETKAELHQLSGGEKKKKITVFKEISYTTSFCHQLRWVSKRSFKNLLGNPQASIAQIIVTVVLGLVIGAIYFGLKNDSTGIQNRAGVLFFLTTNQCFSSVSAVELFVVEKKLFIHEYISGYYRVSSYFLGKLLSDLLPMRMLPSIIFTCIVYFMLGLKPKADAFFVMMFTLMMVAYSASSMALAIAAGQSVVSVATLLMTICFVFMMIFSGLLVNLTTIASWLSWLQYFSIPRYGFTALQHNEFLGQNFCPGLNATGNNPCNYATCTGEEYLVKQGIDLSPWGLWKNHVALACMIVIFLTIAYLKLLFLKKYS
#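 Test system: IgMXP3 cells (ABCG2) mixed with DDAO far-red-labelled CCRF-Adr cells (ABCB1). Reagent: JC-1 transporter substrate. Compound dosing: single test compound dose, 6.6 µM final. Times: 10 min compound exposure, 25 °C. Detection: flow cytometry of retained JC-1 fluorescence. Read-out basis: efflux inhibition in percent versus controls. Controls: nicardipine and DMSO wells.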
# RBBP9 inh – human RBBP9 inhibitors, primary screen, biochemical, fluorescence polarization, FP-Rh probe, HTS; Serine hydrolase RBBP9 (Homo sapiens), O75884; recombinant RBBP9; inhibition, % at 7.94 µM; 220,000 tested, 0.2% active; AID 1515, 2009;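 active means inhibition above the campaign mean of all tested compounds plus 3 SD, cut at about 14% in these data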;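 further: plate controls were DMSO wells with RBBP9 for no effect and wells lacking RBBP9 protein for full effect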
#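 Measured by – fluorescence polarization · Test system – RBBP9 protein · Input – 2.5 µM RBBP9 dispensing solution, before mixing · Measure – percent inhibition from mP, scaled between DMSO and no-protein wells · Benchmarks – DMSO-treated enzyme wells and wells lacking RBBP9 · Times – preincubation 30 min plus labeling 45 min at 25 °C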
# Active calls of the source: *; . = no result given; ! = not confirmed by another sample.
SMILES,EP2 mod,ABCB1 block,EP2 antag,ABCG2 block,RBBP9 inh
CCc1ccc2[nH]c(=O)c(CN(Cc3cccs3)C(c3nnnn3C3CCCC3)C(C)C)cc2c1 (configuration not stated),63*,.,10,.,.
CCN(CC)S(=O)(=O)c1ccc(Cl)c(NC(=O)c2ccccc2C)c1,63*,0,9,2,-1
CCOc1ccc(C2Nc3cccc4cccc(c34)N2)cc1OC,-11,0,6,0,4
CCc1ccc2nc(SCC(=O)N3c4ccccc4CC3C)c(C#N)cc2c1 (configuration not stated),64*,.,9,.,.
CCCCOC(=O)CSCC(=O)N1N=C(c2cccs2)CC1c1ccc(F)cc1 (configuration not stated),37,1,50*,9,-3
O=C(CN1CCOCC1)Nc1sc2c(c1C(=O)c1ccc(Cl)cc1)CCC2,62*,.,16,.,.
COc1cc(OC)cc(-c2nnc(SCC(=O)N3c4ccccc4Sc4ccccc43)o2)c1,61*,.,13,.,-3
CN1CC(C(=O)N2C3CCC2CC(c2ccc(F)cc2)C3)CC1=O (configuration not stated),-13,.,.,.,.
Nc1nonc1C(=O)NCCN=Cc1cc(Cc2ccccc2)cc(Br)c1O,61*,2,.,5,-1
Cc1cc(C)c2c(C)nn(-c3ccccc3)c2n1,36,1,11,3,-5
Cn1c(=O)c2c(nc(N3CCc4ccccc4C3)n2CCSc2ncccn2)n(C)c1=O,-28,.,10,.,.
CCOC(=O)C1CCN(C(=O)CN(c2cccc(C)c2)S(C)(=O)=O)CC1,-16,.,9,.,.
Oc1ccc(-c2csc(Nc3ccccc3)n2)cc1O,-105,.,25,.,.
CCOC(=O)C1=C(C)C(c2ccc(OC)cc2)NC(=O)N1 (configuration not stated),12,0,12,5,-6
CCCc1nc(SCC(=O)Nc2ccc(C)cc2C)c2ccccc2n1,-16,.,10,.,.
COc1ccc(-c2cnc(SCC(=O)Nc3ccc4c(c3)OCO4)n2Cc2ccco2)cc1,23,0,.,1,-10
CC(C)S(=O)(=O)c1csc(NC(=O)Nc2cccc([N+](=O)[O-])c2)c1Cl,-36,.,54*,.,-19
COc1ccc(S(=O)(=O)N(Cc2cccs2)Cc2cc3cc(C)ccc3[nH]c2=O)cc1,-104,.,12,.,.
COC(=O)c1nc(-n2nc(C)cc2C)ccc1Cl,-2,0,8,3,7
CC(C)N=c1scc(-c2ccco2)n1/N=C/c1ccc(O)c(O)c1,0,0,8,-1,-10
CCCN(C(=O)C1CCC1)c1nnc(-c2cccc(C)c2)s1,-70,.,6,.,.
COc1ccc2c(c1)c1c(C)c3cnccc3c(C)c1n2CCCN,32,.,49*,.,.
COC(=O)/C(=C(/F)Sc1cc(C)c(O)c(C)c1)C(F)(F)F,-20,0,99*,-5,8
O=C(O)c1ccccc1C(=O)Nc1ncccn1,-2,.,15,.,.
C[C@H](CCC(=O)O)[C@H]1CC[C@@]2(C)[C@@H]3C(=O)C[C@H]4C(C)(C)[C@@H](O)CC[C@]4(C)[C@H]3C(=O)C[C@]12C,31,.,46*,.,.
SMILES,EP2 mod,ABCB1 block,EP2 antag,ABCG2 block,RBBP9 inh
CCOc1ccc(N=Nc2c(=O)[nH]n3c(=O)cc(C)[nH]c23)cc1,8,0,19,0,32*
Cc1c(/C(Cc2ccccc2)=N/O)c2ccccc2n1C,63*,0,1,0,2
COC(=O)c1cc(-c2ccc(C=C3C(=O)OC4(CCCC4)OC3=O)o2)ccc1Cl,-107,.,88*,.,.
CCOC(=O)c1c(C)[nH]c(C)c1C(=O)CSc1nnnn1-c1ccccc1,64*,1,15,7,7
CCc1ccc2c(c1)N(C[C@H](C)CN(C)C)c1ccccc1S2,-13,.,44*,.,.
Cc1cc2cc(C(c3nnnn3C3CCCCC3)N3CCc4ccccc43)c(=O)[nH]c2cc1C (configuration not stated),76*,.,13,.,.
S=C(Nc1ccc(Cl)cc1)NC1CC2CCCC(C1)N2C1CC1 (configuration not stated),-96,0,48*!,0,-6
O=C(Nc1ccc2c(c1)oc1ccccc12)C1CC1,-9,0,9,38,-5
CCCn1c(Cc2ccccc2)n[nH]c1=S,38,0,19,0,-1
COc1ccccc1C1OC2=C(Nc3ccc([N+](=O)[O-])cc3N2)C1=O (configuration not stated),-17,.,2,.,0
Cc1cccc2cc(C(c3nnnn3C3CCCCC3)N3CCc4ccccc43)c(=O)[nH]c12 (configuration not stated),108*,.,4,.,.
N#C[C@H](c1ccccc1)N1CCCN([C@@H](C#N)c2ccccc2)C1c1ccccc1O (some centres not stated),4,.,43*,.,.
CCOc1ccc(C(=O)Nc2sc(C(=O)OC)c(C)c2C#N)cc1,-7,.,17,.,.
O=C(Nc1ccccc1-c1nc2ccccc2s1)c1ccco1,57,0,21,5,-14
Cc1nnc(SCC(=O)N2CCc3ccccc32)s1,1,43*,5,5,3
COc1ccccc1N(CC(=O)NCc1ccc2c(c1)OCO2)S(C)(=O)=O,18,.,6,.,.
Cc1ccc(CN(Cc2cc3cccc(C)c3[nH]c2=O)Cc2nnnn2C2CCCC2)cc1,55,.,5,.,.
COc1ccc2[nH]c3c4c(ccc3c2c1)C(=O)C=CC4=O,-38,.,5,.,84*
Cc1ccc(CN(CCCN2CCOCC2)Cc2cnc(C)n2C)o1,14,.,2,.,.
CCOc1ccc(-n2c(SCC(=O)Nc3ccccc3Cl)nnc2-c2cccnc2)cc1,-63,.,10,.,.
O=S(=O)(/C=C/c1ccccc1)c1ccccc1,9,1,12,2,-1
CCn1c(SCC(=O)Nc2cccc3ccccc23)nnc1C1CCCCC1,-33,.,10,.,.
Cc1ccc(C(=O)NCCN2CCC(O)(c3cccc(F)c3)CC2)s1,-24,.,6,.,.
CCC(=O)c1ccc2c(c1)N(CCCN(C)C)c1ccccc1S2,16,.,26,.,.
CCOC(=O)COc1ccccc1/C=C\[N+](=O)[O-],-64,0,92*,-3,-17
